Measurements: publication PMC7318171 (Journal of Clinical Pharmacology, 2020)

Tests used:
[1] = cited from earlier work
[2] = Biopharmaceutic properties; type: physicochemical
[3] = target: T1, organic anion–transporting polypeptide 1B3 (Homo sapiens, UniProt Q9NPD5); test: Hepatic uptake transporter substrate assessment, OATP1B3; type: in vitro ADME
T1 sequence (Q9NPD5 1-702): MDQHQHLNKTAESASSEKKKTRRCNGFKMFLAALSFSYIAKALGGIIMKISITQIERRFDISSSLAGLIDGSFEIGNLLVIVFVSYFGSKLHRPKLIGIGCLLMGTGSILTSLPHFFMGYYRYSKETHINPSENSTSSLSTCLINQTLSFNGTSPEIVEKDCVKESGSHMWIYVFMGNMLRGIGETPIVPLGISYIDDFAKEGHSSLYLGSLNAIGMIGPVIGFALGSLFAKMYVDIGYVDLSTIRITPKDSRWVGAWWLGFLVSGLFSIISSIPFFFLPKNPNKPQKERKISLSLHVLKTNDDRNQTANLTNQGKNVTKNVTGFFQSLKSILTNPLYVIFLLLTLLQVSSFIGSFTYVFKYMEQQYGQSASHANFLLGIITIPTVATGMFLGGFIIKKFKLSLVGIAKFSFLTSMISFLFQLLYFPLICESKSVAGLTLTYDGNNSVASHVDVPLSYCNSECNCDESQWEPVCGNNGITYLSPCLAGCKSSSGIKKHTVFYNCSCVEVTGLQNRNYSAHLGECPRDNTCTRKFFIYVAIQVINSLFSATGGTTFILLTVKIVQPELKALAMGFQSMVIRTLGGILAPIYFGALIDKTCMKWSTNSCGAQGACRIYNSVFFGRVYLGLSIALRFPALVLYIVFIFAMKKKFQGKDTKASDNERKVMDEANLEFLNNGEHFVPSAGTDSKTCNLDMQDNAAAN

[4] = target: T2, organic anion–transporting polypeptide 1B1 (Homo sapiens, UniProt Q9Y6L6); test: Hepatic uptake transporter substrate assessment, OATP1B1; type: in vitro ADME
T2 sequence (Q9Y6L6 1-691): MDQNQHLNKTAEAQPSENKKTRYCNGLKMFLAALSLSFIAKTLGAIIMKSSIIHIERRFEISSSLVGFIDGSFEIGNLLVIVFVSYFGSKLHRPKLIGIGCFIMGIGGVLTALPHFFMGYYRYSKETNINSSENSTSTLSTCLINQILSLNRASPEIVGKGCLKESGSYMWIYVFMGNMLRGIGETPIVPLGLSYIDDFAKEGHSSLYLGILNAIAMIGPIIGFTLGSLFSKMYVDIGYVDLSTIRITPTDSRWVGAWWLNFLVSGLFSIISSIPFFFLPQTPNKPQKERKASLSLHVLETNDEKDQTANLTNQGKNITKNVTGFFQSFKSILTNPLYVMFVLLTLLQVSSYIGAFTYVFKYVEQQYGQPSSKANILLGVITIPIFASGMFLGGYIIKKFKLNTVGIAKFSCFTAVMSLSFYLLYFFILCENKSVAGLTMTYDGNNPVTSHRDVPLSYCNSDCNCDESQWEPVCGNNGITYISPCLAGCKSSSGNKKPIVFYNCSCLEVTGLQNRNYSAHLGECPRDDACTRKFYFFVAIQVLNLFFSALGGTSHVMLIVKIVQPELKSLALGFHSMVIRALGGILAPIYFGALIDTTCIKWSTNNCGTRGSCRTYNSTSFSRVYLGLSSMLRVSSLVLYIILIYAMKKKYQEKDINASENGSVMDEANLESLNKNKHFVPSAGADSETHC

[5] = cited from earlier work; remark: listed apart in the source
[6] = Measured physicochemical properties
[7] = Rifampin interaction study; type: in vivo, human
Procedure, shortened: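 Single oral 200‑mg dose given alone and again with rifampin 600 mg once daily. Plasma levels of parent and active metabolites were measured in both arms, and mean concentration–time profiles are shown with SDs. Cmax and AUC0‑∞ were taken, with Tmax as median (min‑max). The interaction was expressed as with/without‑rifampin ratios of AUC0‑∞ and Cmax.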

[8] = target: T3, organic cation transporter 1 (Homo sapiens, UniProt O15245); test: Hepatic uptake transporter substrate assessment, OCT1; type: in vitro ADME
T3 sequence (O15245 1-554): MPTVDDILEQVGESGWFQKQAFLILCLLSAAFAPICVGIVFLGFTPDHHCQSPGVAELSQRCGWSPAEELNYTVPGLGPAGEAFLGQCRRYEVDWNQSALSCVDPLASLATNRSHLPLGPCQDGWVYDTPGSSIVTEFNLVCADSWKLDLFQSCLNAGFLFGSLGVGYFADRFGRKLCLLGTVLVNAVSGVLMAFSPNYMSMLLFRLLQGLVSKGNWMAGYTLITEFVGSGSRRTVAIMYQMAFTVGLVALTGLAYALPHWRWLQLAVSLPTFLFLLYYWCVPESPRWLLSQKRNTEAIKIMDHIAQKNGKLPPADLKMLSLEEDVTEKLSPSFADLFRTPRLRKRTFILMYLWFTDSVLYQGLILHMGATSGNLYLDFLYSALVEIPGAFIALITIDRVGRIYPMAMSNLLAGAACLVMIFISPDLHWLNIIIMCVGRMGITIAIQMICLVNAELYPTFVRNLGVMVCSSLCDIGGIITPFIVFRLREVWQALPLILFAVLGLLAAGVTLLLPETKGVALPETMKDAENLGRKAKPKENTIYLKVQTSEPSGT

[9] = Mass balance study with 14C-labeled abemaciclib; type: in vivo, human
CDK4/cyclin D1 = details: read-out: CDK4/cyclin D1 half‐maximal inhibitory concentration, mean ± SD; measured in vitro; cited from earlier work
Absolute bioavailability = type: in vivo; details: human, plasma
[10] = target: T4, breast cancer resistance protein (Homo sapiens, UniProt Q9UNQ0); test: Efflux transporter substrate assessment in vitro, BCRP; type: in vitro ADME
T4 sequence (Q9UNQ0 1-655): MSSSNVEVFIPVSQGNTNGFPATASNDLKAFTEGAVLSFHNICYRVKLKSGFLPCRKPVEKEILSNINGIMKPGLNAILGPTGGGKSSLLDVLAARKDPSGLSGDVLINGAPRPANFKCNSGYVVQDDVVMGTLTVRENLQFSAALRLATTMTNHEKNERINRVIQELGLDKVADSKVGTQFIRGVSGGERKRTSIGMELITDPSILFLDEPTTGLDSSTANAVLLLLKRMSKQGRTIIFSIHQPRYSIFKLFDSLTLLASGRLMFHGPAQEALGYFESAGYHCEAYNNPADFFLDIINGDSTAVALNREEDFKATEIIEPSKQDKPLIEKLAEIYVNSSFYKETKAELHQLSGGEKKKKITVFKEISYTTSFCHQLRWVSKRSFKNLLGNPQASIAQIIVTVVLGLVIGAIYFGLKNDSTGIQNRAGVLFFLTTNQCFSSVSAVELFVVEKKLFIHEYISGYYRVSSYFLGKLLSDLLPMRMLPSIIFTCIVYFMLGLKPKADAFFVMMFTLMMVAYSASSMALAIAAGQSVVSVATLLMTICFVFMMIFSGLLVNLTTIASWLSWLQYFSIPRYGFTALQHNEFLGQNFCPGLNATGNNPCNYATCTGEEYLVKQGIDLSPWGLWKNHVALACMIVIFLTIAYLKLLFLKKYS

P‐glycoprotein = P‐glycoprotein (Homo sapiens, UniProt P08183); test: Efflux transporter substrate assessment in vitro, P-glycoprotein; type: in vitro ADME
[11] = PBPK model input and disposition parameters
[12] = Fraction unbound in plasma; type: in vitro ADME; details: human
[13] = Clarithromycin interaction study; type: in vivo; details: both, human, plasma, po, 50 mg
[14] = both, human, plasma, po, 200 mg

Sequence of P‐glycoprotein (P08183 whole entry): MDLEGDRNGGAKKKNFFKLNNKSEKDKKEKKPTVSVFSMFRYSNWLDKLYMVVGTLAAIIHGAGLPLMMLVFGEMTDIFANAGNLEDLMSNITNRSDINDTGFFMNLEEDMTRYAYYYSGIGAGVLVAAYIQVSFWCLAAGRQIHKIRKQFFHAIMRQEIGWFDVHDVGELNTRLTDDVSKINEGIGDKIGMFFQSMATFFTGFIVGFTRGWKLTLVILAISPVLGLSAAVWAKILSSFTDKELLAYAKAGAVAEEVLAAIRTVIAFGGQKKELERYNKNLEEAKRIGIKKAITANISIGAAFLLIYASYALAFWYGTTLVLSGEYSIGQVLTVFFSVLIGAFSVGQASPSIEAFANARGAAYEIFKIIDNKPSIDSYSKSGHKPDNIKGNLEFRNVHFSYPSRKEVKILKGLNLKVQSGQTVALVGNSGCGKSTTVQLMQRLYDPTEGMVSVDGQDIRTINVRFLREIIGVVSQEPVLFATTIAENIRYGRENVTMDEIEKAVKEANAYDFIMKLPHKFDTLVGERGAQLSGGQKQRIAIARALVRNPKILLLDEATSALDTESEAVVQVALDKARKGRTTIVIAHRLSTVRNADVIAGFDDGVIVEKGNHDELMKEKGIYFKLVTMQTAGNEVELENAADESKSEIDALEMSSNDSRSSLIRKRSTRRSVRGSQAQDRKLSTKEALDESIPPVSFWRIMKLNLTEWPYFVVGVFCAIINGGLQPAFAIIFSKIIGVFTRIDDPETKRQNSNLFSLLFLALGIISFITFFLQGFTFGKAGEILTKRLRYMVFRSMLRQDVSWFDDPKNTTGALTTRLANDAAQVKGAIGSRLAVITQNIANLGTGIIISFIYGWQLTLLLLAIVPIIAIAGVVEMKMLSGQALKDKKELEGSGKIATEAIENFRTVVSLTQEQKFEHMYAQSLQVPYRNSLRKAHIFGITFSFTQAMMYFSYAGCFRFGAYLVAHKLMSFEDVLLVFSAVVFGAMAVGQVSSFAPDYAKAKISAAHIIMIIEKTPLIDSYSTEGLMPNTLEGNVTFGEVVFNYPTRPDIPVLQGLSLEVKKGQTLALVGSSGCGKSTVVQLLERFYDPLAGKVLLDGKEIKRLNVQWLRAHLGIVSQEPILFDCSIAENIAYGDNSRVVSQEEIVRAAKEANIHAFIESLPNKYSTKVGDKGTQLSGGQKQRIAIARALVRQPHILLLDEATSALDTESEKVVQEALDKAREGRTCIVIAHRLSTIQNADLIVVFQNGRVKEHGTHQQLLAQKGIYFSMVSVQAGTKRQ

## COc1ccccc1Oc1c(NS(=O)(=O)c2ccc(C(C)(C)C)cc2)nc(-c2ncccn2)nc1OCCO [Bosentan]
[1]; bosentan 125 mg BID 5 days, ketoconazole 200 mg QD
  Cmax ratio with and without ketoconazole: 1.62

## CCN1CCN(Cc2ccc(Nc3ncc(F)c(-c4cc(F)c5nc(C)n(C(C)C)c5c4)n3)nc2)CC1 [Abemaciclib]
[2]
  permeability (in words): high permeability
  solubility (in words): high solubility
[3]
  substrate of organic anion–transporting polypeptide 1B3: not substrates
[4]
  substrate of organic anion–transporting polypeptide 1B1: not substrates
[5]; abemaciclib and active species
  increase of AUC by a high‐fat and high‐calorie meal: 9%
[5]; oral administration
  time of observed maximum plasma concentration: […]
[6]; octanol/water
  logP: […]
[6]; pKa 2 (basic)
  pKa: 4.48
[7]; [14]
  AUC: 4570 ng·h/mL
[7]; with rifampin, observed
  decrease of AUC: 95%
[8]
  substrate of organic cation transporter 1: not substrates
[9]; 14C study
  percentage of parent in feces: 6.76%
[9]; human mass balance study
  radioactivity excreted in urine: […]
[9]; human, urine, oral, 150 mg
  CL renal: […]
[9]; oral dose, estimated from mass balance study, equation 1
  Fa (fraction absorbed): […]
CDK4/cyclin D1
  IC50: […]
Absolute bioavailability
  half-life: 29.3 h
Absolute bioavailability; iv, 0.4 mg
  Vd: 8.93 L/kg
[10]
  substrate of breast cancer resistance protein: substrate
P‐glycoprotein
  substrate of P‐glycoprotein: substrate
[11]; 200‐mg dose
  FG in the PBPK model: 0.74
[11]; 200‐mg oral dose, equation 5
  FG (fraction escaping first‐pass metabolism in the gut), calculated: approximately 0.77
[11]; 200‐mg oral dose, equations 2-4
  FH (fraction escaping first‐pass metabolism in the liver): 0.64
[12]
  fraction unbound: 0.0557
[13]
  AUC: […]
  Cmax: […]
  Tmax: […]
  half-life: […]

## Cc1ncc2n1-c1ccc(Cl)cc1C(c1ccccc1F)=NC2 [Midazolam]
[1]; IV midazolam with clarithromycin
  increase in AUC extrapolated to infinity: 3.5 fold
